Measured values: PubChem BioAssay
The source made the active and inactive calls.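 Rule for the calls, unless noted: active = compounds giving at least 50% inhibition in the cell-based MKP-3 phosphatase rescue imaging test; inactive = the rest.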

Columns and labels:
[1] = inhibitors of TNFa-induced NFkB p65 translocation, primary screen, imaging, HUVEC, MLSMR starter and 10KST1 sets (AID 438;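 active = inhibition above 20% together with a positive visual image hit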;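 note: compound added about 3h40 before a 20 min TNFalpha stimulation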;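 for inhibition: signal is the nuclear over cytoplasmic p65 intensity ratio per well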); settings: HUVEC TNFa-induced p65 nuclear translocation; cell count: measured here: nuclei count (cytotoxicity indicator), at 2.08 µM; inhibition: at 2 µM, stronger effect = higher value, 0% TNFa-plus-vehicle, 100% no-TNFa wells
[2] = inhibitors of E-selectin induction by TNFa, primary screen, imaging, HUVEC, immunofluorescence, MLSMR starter and 10KST1 sets (AID 487;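 active = visually confirmed hit in the image check and inhibition above 20%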;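 for inhibition: signal is fraction of cell area covered by stained E-selectin grains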;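 for nuclei count: 100% = median nuclei count of all wells on the same plate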); settings: HUVEC TNFalpha-induced E-selectin immunofluorescence imaging, at 2 µM; inhibition: stronger effect = higher value; nuclei count: measured here: cell number, toxicity
[3] = DUSP6 inhibitors restoring Erk phosphorylation by chemical complementation, primary imaging in DUSP6-transfected HeLa (AID 609); settings: HeLa MKP-3 transfected, phospho-Erk imaging KS statistic, at 10 µM, cells stimulated with TPA for 15 min;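 for inhibition: phospho-Erk level distribution per well compared with pooled transfected vehicle control wells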
[4] = target: Dual specificity protein phosphatase 6 (Homo sapiens) (UniProt Q16828); assay: as above; settings: HeLa MKP-3 transfected, phospho-Erk imaging KS statistic; at 10 µM; stronger effect = higher value; cells stimulated with TPA for 15 min
Chain of Dual specificity protein phosphatase 6 (Homo sapiens) (Q16828 whole entry, looked up): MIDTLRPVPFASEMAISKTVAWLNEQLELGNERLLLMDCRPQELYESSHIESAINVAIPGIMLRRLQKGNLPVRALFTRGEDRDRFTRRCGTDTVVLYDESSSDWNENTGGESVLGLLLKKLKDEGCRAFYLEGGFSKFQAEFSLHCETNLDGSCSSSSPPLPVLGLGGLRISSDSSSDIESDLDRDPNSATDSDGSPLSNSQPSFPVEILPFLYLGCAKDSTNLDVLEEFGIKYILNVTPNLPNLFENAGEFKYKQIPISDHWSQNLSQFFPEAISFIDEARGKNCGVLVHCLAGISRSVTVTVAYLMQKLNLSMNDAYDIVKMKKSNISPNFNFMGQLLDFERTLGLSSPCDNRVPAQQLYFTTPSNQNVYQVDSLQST

[5] = target: Voltage-gated potassium channel subunit beta-2 (Rattus norvegicus) (UniProt P62483); assay: KvBeta enzyme negative modulators, primary screen, biochemical, NADPH fluorescence (AID 622;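 active = fluorescence slope higher than the sample average by over 3 SD, cut at about -0.22 in these data, passing the limit was not always enough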;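 note: slope of raw intensity against log time taken from 70 to 1610 s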); settings: recombinant KvBeta, 4-cyanobenzaldehyde reduction, at 10 µM, stronger effect = higher value
Chain of Voltage-gated potassium channel subunit beta-2 (Rattus norvegicus) (P62483 whole entry, looked up): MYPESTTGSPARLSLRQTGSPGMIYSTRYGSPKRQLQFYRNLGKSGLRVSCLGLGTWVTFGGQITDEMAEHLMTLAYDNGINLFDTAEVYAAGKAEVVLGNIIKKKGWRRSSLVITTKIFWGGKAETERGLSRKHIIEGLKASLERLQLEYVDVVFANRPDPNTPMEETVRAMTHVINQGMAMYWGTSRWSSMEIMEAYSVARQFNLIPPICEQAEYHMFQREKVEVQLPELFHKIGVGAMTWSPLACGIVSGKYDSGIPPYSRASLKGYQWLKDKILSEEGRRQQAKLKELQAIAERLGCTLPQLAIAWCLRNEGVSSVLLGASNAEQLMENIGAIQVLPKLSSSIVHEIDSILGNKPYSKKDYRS

[6] = target: Voltage-gated potassium channel subunit beta-2 (Rattus norvegicus) (UniProt P62483); assay: KvBeta positive modulators, primary screen, biochemical, NADPH fluorescence (AID 623;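 active = NADPH fluorescence slope more negative than the mean of all samples by about 3 SD, 99.7% confidence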;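 note: fluorescence intensity change per second fitted from 20 to 320 s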); settings: Recombinant KvBeta, NADPH fluorescence decrease slope, 10 min; at 10 µM; stronger effect = lower value
[7] = target: Muscarinic acetylcholine receptor M4 (Homo sapiens) (UniProt P08173); assay: compounds altering M4/GIRK thallium flux, either direction, primary screen, M4 allosteric agonist project, cell-based, HEK293 M4/GIRK, BTC-AM (AID 625;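 active = fluorescence slope after compound addition differing from the mean of all tested samples at 99.7% confidence, mostly higher but some lower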;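 note: thallium influx through GIRK channels coupled to M4 in HEK293 cells with BTC-AM dye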); settings: at 10 µM, actives lie on both sides
Chain of Muscarinic acetylcholine receptor M4 (Homo sapiens) (P08173 whole entry, looked up): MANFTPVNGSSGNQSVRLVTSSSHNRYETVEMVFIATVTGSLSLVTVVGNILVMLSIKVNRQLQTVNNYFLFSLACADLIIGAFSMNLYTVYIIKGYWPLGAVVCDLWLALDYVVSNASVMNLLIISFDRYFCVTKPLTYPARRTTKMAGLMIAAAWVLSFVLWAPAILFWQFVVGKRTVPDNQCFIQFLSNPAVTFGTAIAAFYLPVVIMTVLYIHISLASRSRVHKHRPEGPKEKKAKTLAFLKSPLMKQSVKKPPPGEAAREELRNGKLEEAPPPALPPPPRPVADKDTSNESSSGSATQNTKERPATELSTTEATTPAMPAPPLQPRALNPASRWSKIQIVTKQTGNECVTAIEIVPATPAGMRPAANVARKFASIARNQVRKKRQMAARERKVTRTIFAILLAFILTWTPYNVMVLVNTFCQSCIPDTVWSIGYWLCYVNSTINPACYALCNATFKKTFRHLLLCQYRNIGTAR
Method in brief: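 Material: HEK293 cells with M4 receptor and GIRK channels; Times: cells overnight at 37 °C, BTC-AM loading 1 h, reads 2 min total; Technique: kinetic BTC-AM fluorescence sampled at 1 Hz, 10 s pre-addition baseline; Read-out basis: slope over 15–24 s of trace normalized to starting intensity; Controls: carbachol positive, DMSO negative.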

[8] = inhibitors of larval lipid processing in zebrafish, primary screen, whole organism, PED6 fluorescence, gall bladder and intestine (AID 686;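 active = a full or partial loss of lipid-probe fluorescence in the fish gall bladder, intestine or both, judged by eye; inactive = no fluorescence loss, or compound toxic to the fish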;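 note: larvae 5 to 7 days old with five fish per well; signal comes from phospholipase A2 cleavage of quenched PED6 carried via bile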); settings: Zebrafish larvae PED6 lipid processing, fluorescence scoring; screened at 20 µM (by protocol)
Method in brief: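 Incubation: overnight exposure of larvae to compound plus PED6 / Test system: live zebrafish larvae aged 5-7 days, whole organism / Amount: 5 larvae per well / Read-out basis: visual per-well fluorescence inhibition score / Signal: visual fluorescence microscopy scoring of gall bladder, gut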

[9] = inhibitors of Chlamydomonas gravitaxis, primary screen, whole organism, Chlamydomonas reinhardtii, WT vs cilia-less mutant, absorbance, 96-well (AID 463189;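 active = inhibition at or above 50% relative to wild type and mutant plate controls; inactive = inhibition below 50%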;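 note: 0% = wild type cc124 cells in DMSO and 100% = ciliumless bld1 mutant cells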); settings: OD600 absorbance, 2 days, at 10 µM, stronger effect = higher value
[10] = measured here: cell density z-score
[11] = measured here: nuclear c-Myc green intensity z-score
[12] = measured here: nuclear pErk red intensity z-score, stronger effect = higher value

Row | Structure (SMILES) | cell count [1] | inhibition [1] | inhibition [2] | nuclei count [2] | z-score [3, 10] | z-score [3, 11] | z-score [3, 12] | inhibition [4] | fluorescence slope [5] | NADPH fluorescence slope [6] | fluorescence slope [7] | outcome [8] | inhibition [9]
1 | C/C(NC(=O)c1cccs1)=C1\C(=O)C[C@@H]2[C@H]1C2(C)C | 562 | -1.6% (inactive) | -127% (inactive) | 150% | 0.211 | -0.0395 | -0.0984 | 11.9% (inactive) | -0.392 (inactive) | -6e-05 (inactive) | 0.00498 (inactive) | inactive | -3.09% (inactive)
2 | Cc1ccc(OCC(=O)N(C)CCc2ccccn2)cc1 | 475 | -5.5% (inactive) | -175% (inactive) | 159% | -0.678 | -1.49 | 1.57 | -2.29% (inactive) | -0.433 (inactive) | -5.2e-05 (inactive) | 0.00557 (inactive) | inactive | 7.87% (inactive)
3 | Cn1c(=O)n(CC(=O)Nc2ccccc2)c2ccccc21 | 382 | -4.5% (inactive) | -15.2% (inactive) | 152% | -0.194 | 0.676 | -0.438 | 22.3% (inactive) | -0.453 (inactive) | -0.000119 (inactive) | 0.0039 (inactive) | inactive | -5.61% (inactive)
4 | CCOC(=O)C1=Nc2ccccc2C1=[N+]=[N-] | 714 | -2.2% (inactive) | 6.6% (inactive) | 179% | -0.487 | 0.636 | 1.84 | -5.95% (inactive) | -0.477 (inactive) | -4.9e-05 (inactive) | 0.00733 (inactive) | inactive | 152% (active)
5 | Clc1ccc(-n2ncc3c(NCc4cccs4)ncnc32)cc1 | 615 | -9.4% (inactive) | -52.5% (inactive) | 125% | 0.539 | 0.108 | 0.0803 | 11.4% (inactive) | -0.385 (inactive) | -2.1e-05 (inactive) | 0.00704 (inactive) | inactive | 42.7% (inactive)
6 | O=C(Nc1ncccc1Cl)c1cccc(F)c1 | 527 | 0.8% (inactive) | 19.5% (inactive) | 88.6% | -1.41 | 0.161 | -0.3 | 3.42% (inactive) | -0.419 (inactive) | 1.2e-05 (inactive) | 0.0047 (inactive) | inactive | 34.1% (inactive)
7 | COc1ccc(CC(=O)n2c(CC#N)nc3ccccc32)cc1OC | 598 | -10.9% (inactive) | -32.4% (inactive) | 112% | -0.393 | -2.03 | 0.813 | -0.233% (inactive) | -0.465 (inactive) | -3.6e-05 (inactive) | 0.00563 (inactive) | inactive | 9.22% (inactive)
8 | Cc1ccc(-n2ncc3c(N4CCC(C(N)=O)CC4)ncnc32)c(C)c1 | 525 | -15.6% (inactive) | -31.1% (inactive) | 113% | -0.735 | 0.453 | -0.332 | 7.42% (inactive) | -0.391 (inactive) | -3.9e-05 (inactive) | 0.0065 (inactive) | inactive | 42.2% (inactive)
9 | O=C(Nc1nnc(SCc2ccccc2F)s1)c1ccco1 | 600 | -10.3% (inactive) | -62.9% (inactive) | 109% | -0.259 | -0.419 | -0.101 | 5.35% (inactive) | -0.502 (inactive) | -5.2e-05 (inactive) | 0.00604 (inactive) | inactive | 39.5% (inactive)
10 | CC(NC(=O)NCc1cccnc1)(C(F)(F)F)C(F)(F)F | 708 | -13.6% (inactive) | -45% (inactive) | 138% | -0.926 | 1.23 | 1.47 | -2.09% (inactive) | -0.446 (inactive) | -4.7e-05 (inactive) | 0.00505 (inactive) | inactive | 10.1% (inactive)
11 | c1ccc2c(c1)CCN(c1ncnc3c1[nH]c1ccccc13)C2 | 585 | -19.2% (inactive) | -59.1% (inactive) | 172% | 0.335 | -1.2 | 1.56 | -4.59% (inactive) | -0.388 (inactive) | -1.5e-05 (inactive) | 0.00488 (inactive) | inactive | 42.6% (inactive)
12 | COc1ccc(-n2ncc3c(Nc4cccc(C)c4)ncnc32)cc1 | 629 | -11.3% (inactive) | -122% (inactive) | 182% | 1.43 | 1.07 | -1.65 | 11.4% (inactive) | -0.319 (inactive) | -1.2e-05 (inactive) | 0.00486 (inactive) | inactive | 3.81% (inactive)
13 | Cc1cc(O)ccc1-c1cnc2ccccc2n1 | 695 | 2% (inactive) | -163% (inactive) | 166% | -0.391 | 1.61 | 0.545 | -6.06% (inactive) | -0.482 (inactive) | -6.2e-05 (inactive) | 0.00527 (inactive) | inactive | -11.2% (inactive)
14 | CCN(CC)CCOC(=O)c1c(C)n(C)c2ccc(OC)cc12 | 669 | -3.7% (inactive) | -50.2% (inactive) | 150% | 0.791 | -1.04 | -1.03 | 4.37% (inactive) | -0.466 (inactive) | -0.000107 (inactive) | 0.00645 (inactive) | inactive | 32.6% (inactive)
15 | CCOc1ccc(S(=O)(=O)N(C)CCO)cc1-c1nc2c(C(C)(C)C)nn(C)c2c(=O)[nH]1 | 637 | 4.6% (inactive) | -94.9% (inactive) | 165% | 0.365 | 1.27 | -0.248 | 1.12% (inactive) | -0.484 (inactive) | -3.4e-05 (inactive) | 0.00687 (inactive) | inactive | 8.59% (inactive)
16 | COc1ccc(C2CC(c3ccc(C)cc3)Nc3nc(N)nn32)cc1 (stereo unspecified) | 390 | 2.2% (inactive) | -104% (inactive) | 145% | -0.765 | 2.44 | -0.827 | 9.82% (inactive) | -0.447 (inactive) | -7.3e-05 (inactive) | 0.00548 (inactive) | inactive | -10.9% (inactive)
17 | COc1ccc(NC(=O)c2c(C)cc(=O)oc2C)c(OC)c1 | 631 | 3.2% (inactive) | 11.9% (inactive) | 111% | 0.599 | -0.258 | 0.577 | -7.67% (inactive) | -0.454 (inactive) | -3.9e-05 (inactive) | 0.00518 (inactive) | inactive | -7.06% (inactive)
18 | COC(=O)/C=c1/s/c(=C(\C#N)C(=O)NCc2ccco2)n(-c2ccccc2)c1=O | 395 | 0.2% (inactive) | -54.5% (inactive) | 129% | -0.296 | -0.55 | -0.453 | 1.48% (inactive) | -0.455 (inactive) | -3.8e-05 (inactive) | 0.00374 (inactive) | inactive | 45.7% (inactive)
19 | CN(C)CCOC(=O)Cc1ccc(Cl)cc1 | 622 | -6.2% (inactive) | -90.8% (inactive) | 83.6% | 1.56 | -0.995 | -0.341 | 12.8% (inactive) | -0.539 (inactive) | -4.8e-05 (inactive) | 0.00854 (inactive) | inactive | 35.4% (inactive)
20 | O=C(CN1C(=O)c2ccccc2C1=O)OCN1C(=O)c2ccccc2C1=O | 494 | -4.5% (inactive) | -52.7% (inactive) | 125% | 0.289 | 0.0514 | -0.238 | 3.97% (inactive) | -0.348 (inactive) | -2.7e-06 (inactive) | 0.00658 (inactive) | inactive | -6.56% (inactive)
21 | CN1CCc2c(C#N)c(N3CCCCC3)nc(NCc3ccccc3)c2C1 | 577 | -13.5% (inactive) | -93.5% (inactive) | 143% | 0.729 | -1.12 | 0.497 | -2.09% (inactive) | -0.422 (inactive) | -6.7e-05 (inactive) | 0.00359 (inactive) | inactive | 7.09% (inactive)
22 | Cc1nc2c(o1)CCc1ccccc1C2N1CCN(C)CC1 (stereo unspecified) | 557 | 1.3% (inactive) | -37.3% (inactive) | 103% | 0.777 | -1.51 | 1.56 | 17.8% (inactive) | -0.412 (inactive) | -3.4e-05 (inactive) | 0.00552 (inactive) | inactive | 29.5% (inactive)
23 | CC1(C)Cc2[nH]c(=O)c(C#N)cc2CS1 | 595 | -11.1% (inactive) | -93.7% (inactive) | 149% | 0.698 | -0.413 | 1.37 | -0.233% (inactive) | -0.435 (inactive) | -0.000124 (inactive) | 0.00467 (inactive) | inactive | 3.23% (inactive)
24 | O=c1c(-c2ccc(Cl)cc2)[n+]([O-])c2ccccc2n1O | 517 | -16.1% (inactive) | -12.5% (inactive) | 170% | 0.0473 | 0.796 | 0.573 | 15.9% (inactive) | -0.31 (inactive) | -3.9e-05 (inactive) | 0.0132 (active) | inactive | 33.5% (inactive)
25 | CCOc1ccc(-c2nc(C#N)c(N3CCN(CC)CC3)o2)cc1 | 416 | 0.1% (inactive) | -29.1% (inactive) | 129% | 0.554 | 0.103 | 0.968 | -2.69% (inactive) | -0.498 (inactive) | -0.00012 (inactive) | 0.00446 (inactive) | inactive | 5.29% (inactive)
26 | CCOC(=O)C1CCN(c2ncnc3c2cnn3-c2ccc(Cl)cc2)CC1 | 621 | -13.7% (inactive) | -82.8% (inactive) | 158% | 1.18 | -0.0217 | -0.611 | 27.4% (inactive) | -0.442 (inactive) | -1.8e-05 (inactive) | 0.00741 (inactive) | inactive | -0.354% (inactive)
27 | CCc1nc(NCCN2CCOCC2)c(C#N)c2c1CCCC2 | 358 | -2.8% (inactive) | -19.6% (inactive) | 79.7% | -0.865 | 0.944 | 0.38 | 11.4% (inactive) | -0.595 (inactive) | 4.1e-06 (inactive) | 0.00436 (inactive) | inactive | 30.2% (inactive)
